{"source": "ChEMBL document CHEMBL1147589", "about": "“Abeta aggregation inhibitors. Part 1: Synthesis and biological activity of phenylazo benzenesulfonamides” (Bioorg Med Chem Lett, 2004)", "key": {"Rattus norvegicus [1]": {"species_on_record": "Rattus norvegicus", "test": "Effective concentration required to inhibit A-beta-40 fibril formation […]", "format": "functional", "method_in_brief": "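Thioflavin-T binding assay of Aβ40 aggregation. Aβ40 (25) was incubated with the compound at various concentrations in 50 mM TBS, pH 7.4, at 37 °C for 2 days. Fluorescence was read at Ex 450/Em 482 and scaled to Aβ40 alone (100%). EC50 is the concentration inhibiting aggregation by 50%. Values are averages of three separate experiments.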"}, "Rattus norvegicus [2]": {"species_on_record": "Rattus norvegicus", "test": "Evaluated for neurotoxicity by inhibition of neuron viability in rat cortical neurons expressed as IC50", "format": "functional", "method_in_brief": "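Cortical neurons were incubated with the compound at various concentrations, and viability was measured by MTT reduction with OD at 600 nm on an ELISA reader. IC50 is the concentration inhibiting neuron viability by 50%. Values are averages of three separate experiments.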"}, "[3]": {"test": "Therapeutic index expressed as the ratio of IC50 to EC50", "conditions": "rat; read-out: Therapeutic index", "method_in_brief": "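Therapeutic index = IC50/EC50. IC50 is the concentration inhibiting neuron viability by 50% in the MTT reduction assay on cortical neurons. EC50 is the concentration inhibiting Aβ40 aggregation by 50% in the thioflavin-T assay (25 Aβ40, TBS pH 7.4, 37 °C, 2 days). Both were determined at various compound concentrations in three separate experiments.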"}}}
{"smiles": "Nc1ccc(/N=N/c2ccc(S(N)(=O)=O)cc2)cc1", "values": [{"measurement": "EC50", "setting": "Rattus norvegicus [1]", "value": 100, "unit": "µM"}, {"measurement": "IC50", "setting": "Rattus norvegicus [2]", "value": "> 100", "unit": "µM"}]}
{"smiles": "CSc1cc(N)ccc1/N=N/c1ccc(S(N)(=O)=O)cc1", "values": [{"measurement": "EC50", "setting": "Rattus norvegicus [1]", "value": 56.8, "unit": "µM"}, {"measurement": "selectivity ratio", "setting": "[3]", "value": "> 1.76"}, {"measurement": "IC50", "setting": "Rattus norvegicus [2]", "value": "> 100", "unit": "µM"}]}
{"smiles": "NS(=O)(=O)c1ccc(/N=N/c2ccc(NCS(=O)(=O)O)cc2)cc1", "values": [{"measurement": "EC50", "setting": "Rattus norvegicus [1]", "value": 77.2, "unit": "µM"}, {"measurement": "selectivity ratio", "setting": "[3]", "value": "> 1.29"}, {"measurement": "IC50", "setting": "Rattus norvegicus [2]", "value": "> 100", "unit": "µM"}]}
{"smiles": "CCN(CC)CCNc1ccc(/N=N/c2ccc(S(N)(=O)=O)cc2)c2ccccc12", "values": [{"measurement": "EC50", "setting": "Rattus norvegicus [1]", "value": 15.1, "unit": "µM"}, {"measurement": "selectivity ratio", "setting": "[3]", "value": 1.47}, {"measurement": "IC50", "setting": "Rattus norvegicus [2]", "value": 22.1, "unit": "µM"}]}
{"smiles": "CN(C)c1ccc(/N=N/c2ccc(S(N)(=O)=O)cc2)cc1", "values": [{"measurement": "EC50", "setting": "Rattus norvegicus [1]", "value": 12.9, "unit": "µM"}, {"measurement": "selectivity ratio", "setting": "[3]", "value": "> 7.75"}, {"measurement": "IC50", "setting": "Rattus norvegicus [2]", "value": "> 100", "unit": "µM"}]}
